This is a sample that favours compounds with a hit; in the whole collection about 2.2% have one here.
NR2E3 ag-1: activates human photoreceptor nuclear receptor NR2E3; Q9Y5X4; GST-NR2E3/biotin-RetCOR TR-FRET, 1536-well; inhibition of corepressor binding, % at 4.78 µM; 320,000 compounds, 0.12% hits; AID 2300;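 active = percent inhibition above the cutoff of mean plus 3 SD of all tested compounds, set per screening campaign, cut at about 20% in these data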;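 also: 0% = DMSO wells and 100% = biotin wells as full block of FRET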
Target sequence (Q9Y5X4 whole entry, looked up): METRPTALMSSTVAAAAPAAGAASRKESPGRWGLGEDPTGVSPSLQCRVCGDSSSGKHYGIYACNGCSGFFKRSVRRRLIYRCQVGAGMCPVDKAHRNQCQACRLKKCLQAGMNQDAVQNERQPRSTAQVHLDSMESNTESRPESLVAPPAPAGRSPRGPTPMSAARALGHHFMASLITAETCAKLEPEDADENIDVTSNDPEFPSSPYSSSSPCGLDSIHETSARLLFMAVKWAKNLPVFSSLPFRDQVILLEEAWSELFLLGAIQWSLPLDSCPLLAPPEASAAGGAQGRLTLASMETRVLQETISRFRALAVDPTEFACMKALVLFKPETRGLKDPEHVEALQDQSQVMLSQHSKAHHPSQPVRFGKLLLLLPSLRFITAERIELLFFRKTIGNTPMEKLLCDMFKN
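Material – GST-tagged NR2E3 plus biotinylated RetCOR corepressor · Quantity – NR2E3 fusion 1.35 nM · Times – 5 h incubation at 4 °C · Medium – pH 7.5 Tris-based buffer · Technique – TR-FRET, Eu(K)-anti-GST donor, streptavidin-D2 acceptor, ex 340, em 617/671 nm · Benchmarks – high control biotin, low control 0.6% DMSO · Format – 1536-well plates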
GalR3 antagonist: blocks the human galanin receptor 3 | O60755 | HEK293 GalR3-CNG cAMP membrane potential fluorescence; galR3 body fused to GalR1 C-terminus | inhibition, % at 3 µM | 360,000 compounds, 0.44% hits | AID 651719;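 active = inhibition above the screen-wide average plus 3 SD, cut at about 13% in these data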;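 also: forskolin and galanin both at EC90 stimulate the cells; cAMP rise reported by CNG channel membrane potential dye signal; 0% = forskolin plus galanin with DMSO and 100% = forskolin alone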
Target sequence (O60755 1-299 limits assumed): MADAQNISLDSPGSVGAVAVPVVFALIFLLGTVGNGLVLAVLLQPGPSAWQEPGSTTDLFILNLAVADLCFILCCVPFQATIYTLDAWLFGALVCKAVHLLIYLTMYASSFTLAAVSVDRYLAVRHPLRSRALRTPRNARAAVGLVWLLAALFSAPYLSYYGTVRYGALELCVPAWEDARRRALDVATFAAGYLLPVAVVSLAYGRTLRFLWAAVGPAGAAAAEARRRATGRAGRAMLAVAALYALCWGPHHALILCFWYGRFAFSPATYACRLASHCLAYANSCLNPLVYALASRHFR
GAA850 FXN act: increases GAA850 frataxin promoter reporter activity; HEK293 lucGAA850 FXN promoter luciferase reporter, 24 h; percent of 10 µM SAHA response; activation, % at 6 µM; 360,000 compounds, 0.56% hits; AID 540364;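 active = activation above the average of all compounds screened plus 3 SD, cutoff fixed separately per campaign, cut at about 7.5% in these data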;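 also: 0% = DMSO wells and 100% = 10 µM SAHA wells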
NR2E3 ag-2: activates human NR2E3 receptor | Q9Y5X4 | CHO-S Gal4-NCOR/VP16-NR2E3 two-hybrid, luciferase | inhibition of corepressor binding, % at 3.98 µM | 360,000 compounds, 0.35% hits | AID 602229;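 active = inhibition above the mean of all tested compounds plus 3 SD, cut at about 70% in these data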;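 also: 0% = DMSO with NR2E3 transfected cells and 100% = cells lacking NR2E3 construct; higher means lower luciferase signal from less NR2E3 corepressor binding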
V-ATPase pHluor: regulators of yeast V-ATPase proton transport; 350,000 compounds, 0.37% hits; S. cerevisiae, pHLuorin cytosolic pH fluorescence; response, % at 10 µM; in the data active = response mostly above about 7.3%, no sharp cut-off; inactive = mostly below about 5.4%; also: actives read high
Env fusion inh: inhibitors of HIV Env-mediated cell fusion | HeLa-JRFL Env/CEM21 cell fusion, luciferase | inhibition, % at 12.3 µM | 360,000 compounds, 1.1% hits;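 active = mean replicate inhibition score of at least 50 and every replicate individually at or above 50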;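 also: 0% = plate neutral controls and 100% = maraviroc near 300 nM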
An asterisk follows results filed as active; . = not tested or not shown; ! = not active in a repeat; [ ] = remark or other dose.

SMILES | NR2E3 ag-1 | GalR3 antagonist | GAA850 FXN act | NR2E3 ag-2 | V-ATPase pHluor | Env fusion inh
C[C@H](CO)N1C[C@H](C)[C@@H](CN(C)S(=O)(=O)c2cn(C)cn2)Oc2ccc(NS(=O)(=O)c3cccs3)cc2CC1=O | . | . | . | . | . | -8.4[16.7 µM]
Cc1ccc(COC[C@H](CC(C)C)N2CCN(C(=O)c3cccc(C(F)(F)F)c3)CCC2=O)cc1 | . | -7.2 | . | 2.9 | . | 2.5
Cc1cccc(N2CCN(C(=O)C3CCCCC3)CC2)c1C | -1.2 | -6.6 | 0.3 | 11.4 | -2.2 | .
Cc1noc(C)c1NC(=O)N(C)C[C@H]1Oc2c(NS(=O)(=O)c3c(C)noc3C)cccc2C(=O)N([C@@H](C)CO)C[C@H]1C | . | . | . | . | . | 4.9[16.7 µM]
C[C@@H]1CCCCO[C@@H](CN(C)CC2CCCCC2)[C@@H](C)CN([C@H](C)CO)C(=O)c2cc(NC(=O)Cc3ccccc3)ccc2O1 | . | . | . | . | . | -3.1[16.7 µM]
CC1CCN(CCCNC(=O)c2ccc3c(Cl)c4c(nc3c2)CCCC4)CC1 | -0.9 | -2.8 | -0.1 | 26.9 | 1.8 | 57.1*
COc1cccc(S(=O)(=O)N[C@@H]2CC[C@H](CCn3cc(-c4ccccn4)nn3)O[C@@H]2CO)c1 | . | . | . | . | . | 6.4[16.7 µM]
CCN1CCN(S(=O)(=O)c2ccc(Cl)c(C(=O)Nc3ccccc3N3CCCC3)c2)CC1 | -0.4 | -1.8 | -3.9 | 12.3 | -1.3 | 80.5*
O=C(NCc1ccccc1)c1ccc(C(=O)NCc2ccccc2)cc1 | . | -4.2 | -0.2 | -14.1 | -1.3 | 81.9*
C[C@@H]1CN([C@@H](C)CO)C(=O)Cc2cc(NC(=O)CCC(F)(F)F)ccc2O[C@@H]1CN(C)Cc1ccc2c(c1)OCO2 | . | . | . | . | . | 3.7[16.7 µM]
COc1ccc(N/C=C/C(=O)c2ccc(OC)c(OC)c2)cc1 | -4.5 | -5.9 | 0.9 | -19.8 | 2.4 | 10.9
COc1ccccc1C#Cc1ccc([C@H]2[C@@H](C#N)N(C(=O)C3CCC3)[C@H]2CO)cc1 | . | . | . | . | . | -1.4[16.7 µM]
C[C@@H]1CN([C@@H](C)CO)C(=O)Cc2cc(NS(=O)(=O)c3cccs3)ccc2O[C@H]1CN(C)Cc1ccc(Cl)c(Cl)c1 | . | . | . | . | . | 61.4*[16.7 µM]
Cc1ccc(N=C2NC(=O)C(CC(=O)O)S2)cc1 (stereo not drawn) | -0.2 | . | -0.6 | 13.4 | 21.6* | .
CSc1nc(N)nc(SCC(=O)C(C)(C)C)c1C#N | 0.3 | -2.4 | 1.9 | -11.4 | 5.5 | .
CNC[C@H]1Oc2ncc(-c3cccc(F)c3)cc2C(=O)N([C@@H](C)CO)C[C@H]1C | . | . | . | . | . | 3.8[16.7 µM]
COc1ccc(NC(=O)c2ccco2)cc1NC(=O)c1cccc(OC(C)C)c1 | -2.6 | 1.7 | -0.1 | -20.4 | -1.8 | 112.8*
Cc1cc(C)c(S(=O)(=O)c2c(C)cccc2C)c(OCC(C)C)n1 | -2.1 | -3.1 | -1.7 | -36.9 | 0.1 | 77.6*
CC(=O)OC1c2ccccc2C(=O)N1c1ccccc1C (stereo not drawn) | 4.0 | . | -0.4 | -13.1 | 2.5 | 77.3*
CCc1ccc(OC(C)C(=O)N(Cc2ccco2)C2CCS(=O)(=O)C2)cc1 (stereo not drawn) | -1.1 | . | 0.5 | -18.7 | -0.5 | 37.7
O=S(=O)(c1cccc(NC(=S)N2CCN(c3ccc(F)cc3)CC2)c1)C(F)F | 2.3 | -3.1 | 0.9 | 22.2 | 0.5 | 31.1
CC(C)c1nnc(NC(=O)CCS(=O)(=O)c2nc(-c3cccs3)cc(C(F)(F)F)n2)s1 | -0.5 | 2.9 | 2.5 | -6.6 | -2.0 | 85.2*
Nc1nc(SCc2ccc(Cl)cc2Cl)nc2nc3c(cc12)CCCC3 | -2.1 | -2.7 | 3.0 | -3.2 | 127.7* | 13.6
C[C@@H]1CCCCO[C@H](CN(C)C(=O)Nc2ccc(C(F)(F)F)cc2)[C@@H](C)CN([C@@H](C)CO)C(=O)c2cc(NS(=O)(=O)c3ccc(F)cc3)ccc2O1 | . | . | . | . | . | 6.9[16.7 µM]
COc1ccc(-c2cc(C(=O)NNC(=S)NC(=O)c3c(-c4ccccc4)noc3C)[nH]n2)cc1 | 1.7 | -1.6 | -2.2 | -27.2 | -1.2 | 69.4*
SMILES | NR2E3 ag-1 | GalR3 antagonist | GAA850 FXN act | NR2E3 ag-2 | V-ATPase pHluor | Env fusion inh
O=C1Nc2ccccc2N=C(c2ccc3c(c2)OCO3)C1N(C(=O)c1ccc2ccccc2c1)C1CC1 (stereo not drawn) | . | -3.4 | . | -126.9 | . | 55.6*
O=C(C[C@H]1C[C@H]2c3cc(NC(=O)C4CCOCC4)ccc3O[C@H]2[C@H](CO)O1)NCc1ccccc1 | . | . | . | . | . | 0.5[16.7 µM]
O=C(Nc1ccn(Cc2ccccc2F)n1)c1ccc(COc2ccccc2Cl)cc1 | 2.4 | -8.2 | -4.1 | -41.5 | 2.9 | 59.5*
NC(Cc1ccc(C(F)(F)F)cc1)c1csc(NC(=O)Nc2ccccc2)n1 (stereo not drawn) | . | -7.9 | 5.3 | -3.3 | . | 77.7*
O=C(C[C@@H]1C[C@H]2c3cc(NC(=O)C4CCOCC4)ccc3O[C@H]2[C@@H](CO)O1)NCc1ccccc1 | . | . | . | . | . | 90.2*[16.7 µM]
COc1ccc(S(=O)(=O)Nc2ccc3c(c2)C(=O)N([C@H](C)CO)C[C@@H](C)[C@@H](CN(C)Cc2ccc(C(F)(F)F)cc2)OCCCC[C@@H](C)O3)cc1 | . | . | . | . | . | 55.3*[16.7 µM]
C[C@H]1CCCCO[C@@H](CN(C)Cc2ccccc2)[C@@H](C)CN([C@@H](C)CO)C(=O)c2cc(NC(=O)Nc3ccc(C(F)(F)F)cc3)ccc2O1 | . | . | . | . | . | 68.1*[16.7 µM]
C[C@H]1CCCCO[C@H](CN(C)S(=O)(=O)c2ccc(Cl)cc2)[C@@H](C)CN([C@@H](C)CO)C(=O)c2cc(NC(=O)CCC(F)(F)F)ccc2O1 | . | . | . | . | . | -9.3[16.7 µM]
CC1=C(C#N)C(=O)N(C2CCS(=O)(=O)C2)C(=O)/C1=C\c1ccco1 (stereo not drawn) | 27.4* | . | . | . | . | .
CC(C)NC(=O)N[C@@H]1CC[C@H](CCNC(=O)C2CCCC2)O[C@@H]1CO | . | . | . | . | . | -6.6[16.7 µM]
N#Cc1c(N)nc(SCC(=O)NC2CCCCC2)c(C#N)c1-c1ccc(Cl)cc1 | 4.4 | -0.1 | 0.7 | 14.2 | 3.4 | 10.4
CN(C(=O)c1ccc(NC(=O)Cc2ccc(NC(=O)C3CCCN(C(=O)CCc4ccccc4)C3)cc2)cc1)C1CC1 (stereo not drawn) | 1.6 | -1.1 | 0.0 | -22.9 | -0.9 | 55.9*
CCOC(=O)CCc1c(C)n[nH]c1C | -0.5 | -3.4 | -0.2 | 14.9 | -2.4 | 7.9
Cc1ccc(S(=O)(=O)NCC[C@H]2CC[C@@H](NC(=O)c3ccccn3)[C@@H](CO)O2)cc1 | . | . | . | . | . | 3.6[16.7 µM]
C[C@@H]1CN([C@H](C)CO)C(=O)c2c(c3ccccc3n2C)-c2ccccc2CO[C@@H]1CN(C)C(=O)c1ccncc1 | . | . | . | . | . | -3.7[16.7 µM]
C[C@@H]1CN([C@H](C)CO)C(=O)c2cc(-c3cccc(C(=O)N(C)C)c3)cnc2O[C@@H]1CN(C)S(=O)(=O)c1ccccc1 | . | . | . | . | . | -12.0[16.7 µM]
Cc1cccc(S(=O)(=O)N[C@H]2CC[C@@H](CCNC(=O)CCN3CCCCC3)O[C@@H]2CO)c1 | . | . | . | . | . | 9.4[16.7 µM]
CCOc1ccc(N=c2scc(-c3ccccc3)n2CCO)cc1 | 0.5 | -11.8 | 0.8 | -93.5 | -4.3 | .
Nc1nc(-c2ccco2)c(-c2ccco2)s1 | 0.1 | -2.6 | 2.9 | -26.4 | -5.2 | .
CC[C@@H]1CC=C[C@H]2[C@H]1C(=O)N(Cc1ccccc1)[C@H]2c1ccc(C(F)(F)F)cc1 | 2.8 | -7.5 | 0.8 | -21.4 | 4.8 | 57.0*
CCc1ccc(-c2cn3nc(C)c(C)nc3n2)cc1 | 1.0 | -2.5 | -5.8 | -58.4 | -4.3 | 75.8*

Bioassay records (PubChem BioAssay)
